HTR1E antagonist = blocks the human 5-HT1E serotonin receptor | P28566 | 65,000 tested, 0.99% active | CHO 5-HT1E Ga15 NFAT-bla reporter, FRET, antagonist | inhibition, % at 6 µM | AID 571;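 active means inhibition above a set limit, the mean inhibition across every tested compound plus 3 SD, cut at about 29% in these data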;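 further: signal is the 460 over 535 nm emission ratio of beta-lactamase substrate; 0% = agonist plus DMSO wells and 100% = wells without agonist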
5-HT1A blocker = antagonists of human 5-HT1a serotonin receptor. 62,000 tested, 0.68% active. CHO 5-HT1a Ga15 NFAT-bla reporter, antagonist mode. inhibition, % at 10 µM. P08908;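 active means inhibition above the mean of all tested compounds plus 3 SD, cut at about 43% in these data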;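 further: receptor stimulated by 5-CT agonist at 100 nM near EC80; beta-lactamase reporter measured by ratiometric fluorescence of a cleavable substrate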
Target sequence (P08908 whole entry, looked up): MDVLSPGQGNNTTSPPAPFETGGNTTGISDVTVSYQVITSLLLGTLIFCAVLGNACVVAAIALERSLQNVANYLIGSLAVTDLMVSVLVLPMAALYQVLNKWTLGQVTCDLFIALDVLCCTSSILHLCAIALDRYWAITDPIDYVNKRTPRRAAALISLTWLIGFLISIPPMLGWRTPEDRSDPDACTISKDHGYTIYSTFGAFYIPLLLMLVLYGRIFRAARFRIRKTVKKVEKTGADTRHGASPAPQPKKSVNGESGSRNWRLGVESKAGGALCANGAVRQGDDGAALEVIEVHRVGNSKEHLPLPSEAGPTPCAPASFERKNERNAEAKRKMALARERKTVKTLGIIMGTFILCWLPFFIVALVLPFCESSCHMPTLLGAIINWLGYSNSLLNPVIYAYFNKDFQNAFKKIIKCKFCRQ
HTR1E agonist = agonists of human 5-HT1E serotonin receptor; CHO 5-HT1E Ga15 NFAT-bla reporter, FRET; 0% DMSO wells, 100% control agonist wells; activation, % at 6 µM; 65,000 tested, 0.69% active; AID 574;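 active means activation above a set limit, the screen-wide mean activation plus 3 SD, cut at about 8.5% in these data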;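 further: 100% = positive control agonist at 1 µM giving full maximal response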
HEK293 NFkB inh = lowers PMA/ionomycin-induced NF-kB signal in HEK293 cells. 62,000 tested, 0.21% active. AID 465. HEK-293 NF-kB luciferase reporter, luminescence. inhibition, % at 3 µM;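 active means inhibition above the mean of all tested compounds plus 3 SD, cut at about 40% in these data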;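 further: 0% = stimulated DMSO wells and 100% = 10 µM reference inhibitor 5653914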
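Timing: 1 h pretreatment, 16 h stimulation, 37 °C; system: HEK-293 cells with stable firefly luciferase reporter driven by four HIV NF-kB elements; doses: 3 µM once, 0.30% DMSO; measured by: luciferase luminescence; control set: DMSO and 10 µM reference inhibitor; repeats: single test; reagent: PMA plus ionomycin mix as NF-kB-activating stimulus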
5HT1a ag = activates the human 5-HT1a serotonin receptor. activation, % at 10 µM. P08908. AID 567. CHO 5-HT1a Ga15 NFAT-bla reporter, FRET ratio; 0% basal, 100% maximal reference agonist. 65,000 tested, 0.56% active;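 active means activation above the screen-wide mean activation plus 3 SD, cut at about 19% in these data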;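 further: 0% = DMSO wells and 100% = 5-CT at EC100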
Numbers without * were called inactive. Most compounds without a hit are left out; they make up all but 2.6% or so of the library.

Results for Cc1csc(NC(=O)c2sc3nc(-c4cccs4)ccc3c2N)n1 ?
HTR1E antagonist: 5; 5-HT1A blocker: 13; HTR1E agonist: 1; HEK293 NFkB inh: 54*; 5HT1a ag: 0

What do the screens show for `CCOC(=O)c1cnc2c(OC)cccc2c1N1CCN(c2ccc(OC)cc2)CC1`?
HTR1E antagonist: -9; 5-HT1A blocker: 8; HTR1E agonist: 2; HEK293 NFkB inh: 12; 5HT1a ag: 2

How did O=C(NCc1cn2ccccc2n1)c1ccccc1 do in these assays?
HTR1E antagonist: -9; 5-HT1A blocker: 9; HTR1E agonist: 0; HEK293 NFkB inh: 14; 5HT1a ag: -3

Results for CCn1c(SCC(=O)NC(=O)Nc2ccc3c(c2)OCCO3)nnc1-c1cccs1 ?
HTR1E antagonist: -4; 5-HT1A blocker: -12; HTR1E agonist: 1; HEK293 NFkB inh: 10; 5HT1a ag: 3

What do the screens show for `CCOC(=O)c1ccc(N2C(=O)C3C(C2=O)C(C(=O)c2ccc(Cl)cc2)N2CCCC32)cc1` (configuration not stated)?
HTR1E antagonist: -3; 5-HT1A blocker: 1; HTR1E agonist: 0; HEK293 NFkB inh: 4; 5HT1a ag: 4

What do the screens show for `COc1ccc(C2=Nn3c(nnc3-c3ccccn3)SC2)cc1OC`?
HTR1E antagonist: 39*; HTR1E agonist: 1; 5HT1a ag: 0

What do the screens show for `Cc1[nH]c2ccccc2c1NC(=O)CN1CCN(c2cccc(C(F)(F)F)c2)CC1`?
HTR1E antagonist: -12; 5-HT1A blocker: 14; HTR1E agonist: 2; HEK293 NFkB inh: 24; 5HT1a ag: 4

What do the screens show for `CC1CCN(CCCNC(=O)CN2CCN(Cc3ccc(Cl)cc3)C2=O)CC1`?
HTR1E antagonist: 31*; 5-HT1A blocker: -2; HTR1E agonist: 1; HEK293 NFkB inh: 4; 5HT1a ag: -2

How did CCOc1ccc(NC(=O)CCN2CCN(c3ccccc3OC)CC2)cc1 do in these assays?
HTR1E antagonist: 2; 5-HT1A blocker: 100*; HTR1E agonist: 1; HEK293 NFkB inh: 14; 5HT1a ag: 1

How did Cc1cc(-c2cc(-c3ccc(Cl)cc3)nc(N)c2C#N)co1 do in these assays?
HTR1E antagonist: -27; HTR1E agonist: 7; 5HT1a ag: 41*

Results for CN(C)S(=O)(=O)c1cccc(CSc2cccc[n+]2[O-])c1 ?
HTR1E antagonist: -5; 5-HT1A blocker: -5; HTR1E agonist: 0; HEK293 NFkB inh: 6; 5HT1a ag: -2

How did COc1ccc(N=c2oc3cc(O)ccc3cc2C(=O)NCC2CCCO2)cc1 (configuration not stated) do in these assays?
HTR1E antagonist: -11; 5-HT1A blocker: -7; HTR1E agonist: 6; HEK293 NFkB inh: -19; 5HT1a ag: 26*

How did CC1(C)CC(=O)C2=C(C1)N(Cc1ccco1)C(=O)C2(NC(=O)C1CCCCC1)C(F)(F)F (configuration not stated) do in these assays?
HTR1E antagonist: 13; 5-HT1A blocker: 14; HTR1E agonist: 0; HEK293 NFkB inh: 24; 5HT1a ag: -2

How did O=C(CC1Oc2ccccc2NC1=O)NCCc1ccccc1 (configuration not stated) do in these assays?
HTR1E antagonist: 1; 5-HT1A blocker: 8; HTR1E agonist: 1; HEK293 NFkB inh: 7; 5HT1a ag: 49*

What do the screens show for `CCn1cnc2sc(C(=O)N(Cc3ccc(N(C)C)cc3)Cc3ccco3)c(C)c2c1=O`?
HTR1E antagonist: 40*; 5-HT1A blocker: -6; HTR1E agonist: 0; HEK293 NFkB inh: 13; 5HT1a ag: 2

Results for COc1cc2c(cc1NC(=O)CCCN1C(=O)CCC1=O)oc1ccccc12 ?
HTR1E antagonist: -2; 5-HT1A blocker: -8; HTR1E agonist: 0; HEK293 NFkB inh: 5; 5HT1a ag: 11

What do the screens show for `Cc1sc2ncnc(SCc3ccco3)c2c1C`?
HTR1E antagonist: 3; 5-HT1A blocker: 10; HTR1E agonist: 0; HEK293 NFkB inh: 5; 5HT1a ag: -2

Results for COc1ccc(-c2nnc3n2N=C(c2cccc(Br)c2)CS3)cc1OC ?
HTR1E antagonist: 19; 5-HT1A blocker: -7; HTR1E agonist: 0; HEK293 NFkB inh: 15; 5HT1a ag: 2

What do the screens show for `CCOC(=O)C(C(=O)OCC)c1cc(Br)c2noc3c2c1C(=O)c1ccccc1-3`?
HTR1E antagonist: 32*; 5-HT1A blocker: 48*; HTR1E agonist: 0; HEK293 NFkB inh: -2; 5HT1a ag: -4

How did CCn1c(SCC(=O)Nc2ccccc2C(=O)OC)nnc1-c1ccoc1C do in these assays?
HTR1E antagonist: -21; 5-HT1A blocker: 1; HTR1E agonist: -1; HEK293 NFkB inh: 9; 5HT1a ag: -5

How did Cc1nn(C(C)C(=O)N2CCN(c3ccccn3)CC2)c(=O)c2cc3occc3n12 (configuration not stated) do in these assays?
HTR1E antagonist: -7; 5-HT1A blocker: -10; HTR1E agonist: 0; HEK293 NFkB inh: 20; 5HT1a ag: -1

What do the screens show for `COc1cc2c(cc1OC)-c1cc(NC3CCCCCC3)nc(=O)n1CC2`?
HTR1E antagonist: 49*; 5-HT1A blocker: 13; HTR1E agonist: 1; HEK293 NFkB inh: 7; 5HT1a ag: 1

What do the screens show for `COc1cc(-c2nnc3sc(C4CCCCC4)nn23)cc(OC)c1OC`?
HTR1E antagonist: 40*; 5-HT1A blocker: -10; HTR1E agonist: 1; HEK293 NFkB inh: 21; 5HT1a ag: -1

Results for Cc1ccc(NC(=O)CSc2n[nH]c(-c3ccncc3)n2)cc1 ?
HTR1E antagonist: -3; 5-HT1A blocker: -17; HTR1E agonist: 0; HEK293 NFkB inh: 17; 5HT1a ag: 2

What do the screens show for `CCOC(=O)c1cnc(-n2nc(C)cc2C)nc1N(CC)CC`?
HTR1E antagonist: 3; 5-HT1A blocker: 12; HTR1E agonist: 0; HEK293 NFkB inh: 6; 5HT1a ag: -1

Results for OCCCc1nc2n(n1)C(c1ccccc1Cl)C=C(c1cccs1)N2 (configuration not stated) ?
HTR1E antagonist: 50*; 5-HT1A blocker: 44*; HTR1E agonist: -1; HEK293 NFkB inh: 17; 5HT1a ag: -4

Results for O=C(Nc1ccc(N2CCN(C(=O)c3ccccc3)CC2)c(Cl)c1)c1ccco1 ?
HTR1E antagonist: 15; 5-HT1A blocker: 22; HTR1E agonist: -1; HEK293 NFkB inh: 12; 5HT1a ag: -3

How did Cn1c(-c2ccccc2)cnc1SCc1nc2ccccc2c(=O)[nH]1 do in these assays?
HTR1E antagonist: -15; 5-HT1A blocker: -24; HTR1E agonist: 59*; HEK293 NFkB inh: -38; 5HT1a ag: 0

How did O=C(NCCN1CCCCCC1)c1ccc(N2CCCC2=O)cc1 do in these assays?
HTR1E antagonist: -3; 5-HT1A blocker: -4; HTR1E agonist: 0; HEK293 NFkB inh: 11; 5HT1a ag: -5

Results for COc1cc(-c2nnc3n2N=C(c2ccccc2)CS3)cc(OC)c1OC ?
HTR1E antagonist: 51*; 5-HT1A blocker: 2; HTR1E agonist: 0; HEK293 NFkB inh: 35; 5HT1a ag: -1

Screening results from PubChem.
